Experimental data reported in ChEMBL document CHEMBL4014327 (J Med Chem, 2017).
≈ marks a conversion by molar mass, not a printed value.

Assays:
[1] = Apparent permeability in RRCK cells from apical to basolateral side; assay type: ADME, cell-based, Canis lupus familiaris, MDCKII-LE; settings: dog, MDCK
Method in brief: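 RRCK cell monolayer permeability assay; apparent permeability reported in cm/s.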

CYP1A2 = CYP1A2 (Homo sapiens, UniProt P05177); experiment: Inhibition of CYP1A2 in human liver microsomes at 3 uM; assay type: ADME
Chain of CYP1A2 (P05177 whole entry): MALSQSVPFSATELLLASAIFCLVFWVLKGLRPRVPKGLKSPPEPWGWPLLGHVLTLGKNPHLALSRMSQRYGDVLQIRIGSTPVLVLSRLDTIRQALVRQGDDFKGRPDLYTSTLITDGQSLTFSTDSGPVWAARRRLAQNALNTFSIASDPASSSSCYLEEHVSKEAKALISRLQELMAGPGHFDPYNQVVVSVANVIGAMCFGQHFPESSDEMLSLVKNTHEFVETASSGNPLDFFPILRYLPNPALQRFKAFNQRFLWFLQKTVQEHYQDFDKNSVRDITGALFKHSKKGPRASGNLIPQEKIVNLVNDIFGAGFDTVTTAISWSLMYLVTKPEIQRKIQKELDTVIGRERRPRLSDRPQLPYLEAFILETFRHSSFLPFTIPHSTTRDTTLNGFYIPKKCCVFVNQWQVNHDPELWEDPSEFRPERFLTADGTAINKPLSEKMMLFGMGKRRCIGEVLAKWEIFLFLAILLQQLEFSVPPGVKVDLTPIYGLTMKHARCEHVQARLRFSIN

CYP2D6 = CYP2D6 (Homo sapiens, UniProt P10635); experiment: Inhibition of CYP2D6 in human liver microsomes at 3 uM; assay type: ADME
Chain of CYP2D6 (P10635 whole entry): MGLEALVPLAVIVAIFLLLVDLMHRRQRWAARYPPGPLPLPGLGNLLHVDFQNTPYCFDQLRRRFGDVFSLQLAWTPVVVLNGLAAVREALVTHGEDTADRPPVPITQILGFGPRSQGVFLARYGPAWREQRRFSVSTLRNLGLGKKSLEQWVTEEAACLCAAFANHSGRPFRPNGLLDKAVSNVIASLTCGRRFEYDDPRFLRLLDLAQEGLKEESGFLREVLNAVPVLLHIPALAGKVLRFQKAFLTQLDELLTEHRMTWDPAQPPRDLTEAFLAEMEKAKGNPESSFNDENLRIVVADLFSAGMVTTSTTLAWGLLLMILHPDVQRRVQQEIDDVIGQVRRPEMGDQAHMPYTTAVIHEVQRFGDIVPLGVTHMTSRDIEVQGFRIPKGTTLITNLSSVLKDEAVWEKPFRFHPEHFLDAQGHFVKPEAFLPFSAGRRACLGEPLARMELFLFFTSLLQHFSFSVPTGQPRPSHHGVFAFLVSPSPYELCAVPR

[2] = Solubility of compound in phosphate buffer at pH 6.7; assay type: physicochemical
Method in brief: (§1)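 Solubility of crystalline material measured in phosphate-buffered saline pH 6.7, unbuffered water pH 8.1 and simulated fasted-state intestinal fluid pH 6.5, reported in μg/mL.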

[3] = Solubility of compound in water at pH 8.1; assay type: physicochemical; method in brief: as §1
[4] = Half life in Beagle dog at 5 mg/kg, po administered as single dose; assay type: ADME, organism-based, Canis lupus familiaris; settings: in vivo
[5] = Half life in cynomolgus monkey at 1 mg/kg, iv administered as single dose; assay type: ADME, organism-based, Macaca fascicularis; settings: in vivo
[6] = Half life in cynomolgus monkey at 5 mg/kg, po administered as single dose; assay type: ADME, organism-based, Macaca fascicularis; settings: in vivo
CYP2C9 = CYP2C9 (Homo sapiens, UniProt P11712); experiment: Inhibition of CYP2C9 in human liver microsomes at 3 uM; assay type: ADME
Chain of CYP2C9 (P11712 whole entry): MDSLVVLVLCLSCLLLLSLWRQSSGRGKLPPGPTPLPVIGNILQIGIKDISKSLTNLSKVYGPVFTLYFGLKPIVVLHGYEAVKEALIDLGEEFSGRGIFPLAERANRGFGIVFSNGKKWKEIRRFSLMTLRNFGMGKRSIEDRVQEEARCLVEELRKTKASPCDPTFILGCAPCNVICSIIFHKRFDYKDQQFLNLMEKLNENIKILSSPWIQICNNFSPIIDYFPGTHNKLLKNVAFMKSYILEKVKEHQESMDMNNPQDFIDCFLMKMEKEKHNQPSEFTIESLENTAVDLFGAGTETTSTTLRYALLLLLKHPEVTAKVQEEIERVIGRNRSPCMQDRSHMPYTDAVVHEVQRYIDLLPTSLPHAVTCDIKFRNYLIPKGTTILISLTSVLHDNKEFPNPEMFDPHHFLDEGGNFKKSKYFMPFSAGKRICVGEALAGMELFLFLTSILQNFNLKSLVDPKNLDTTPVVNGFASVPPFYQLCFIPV

Cynomolgus monkey = experiment: Plasma clearance in cynomolgus monkey at 1 mg/kg, iv administered as single dose; assay type: ADME, organism-based, Macaca fascicularis; settings: in vivo
[7] = Volume of distribution at steady state in Beagle dog at 1 mg/kg, iv administered as single dose; assay type: ADME, organism-based, Canis lupus familiaris; settings: in vivo, read-out: Vdss
Method in brief: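 Single-dose pharmacokinetic study in male animals, with iv and separate oral administration. Steady-state volume of distribution was derived from plasma concentrations after the iv dose.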

[8] = Oral bioavailability in Beagle dog at 5 mg/kg administered as single dose; assay type: ADME, organism-based, Canis lupus familiaris; settings: in vivo
[9] = Oral bioavailability in cynomolgus monkey at 5 mg/kg administered as single dose; assay type: ADME, organism-based, Macaca fascicularis; settings: in vivo
[10] = biological target: T1, Interleukin-1 receptor-associated kinase 4 (Homo sapiens) (UniProt Q9NWZ3); experiment: Inhibition of recombinant human full length His-tagged IRAK4 expressed in baculovirus at 200 nM
T1 sequence (whole entry): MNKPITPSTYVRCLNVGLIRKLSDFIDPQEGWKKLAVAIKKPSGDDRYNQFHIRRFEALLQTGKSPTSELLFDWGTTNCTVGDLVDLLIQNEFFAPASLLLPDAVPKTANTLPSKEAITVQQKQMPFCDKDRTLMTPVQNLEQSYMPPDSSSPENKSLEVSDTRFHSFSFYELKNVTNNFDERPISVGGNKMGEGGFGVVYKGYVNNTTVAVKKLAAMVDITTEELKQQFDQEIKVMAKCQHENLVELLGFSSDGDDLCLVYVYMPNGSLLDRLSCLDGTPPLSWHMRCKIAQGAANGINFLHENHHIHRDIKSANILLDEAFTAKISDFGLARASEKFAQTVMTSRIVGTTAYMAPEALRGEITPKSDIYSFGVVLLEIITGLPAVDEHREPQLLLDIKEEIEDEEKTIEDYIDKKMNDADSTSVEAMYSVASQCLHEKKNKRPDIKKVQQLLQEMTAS

[11] = biological target: Interleukin-1 receptor-associated kinase 1 (Homo sapiens) (UniProt P51617); experiment: Inhibition of recombinant human GST-tagged IRAK1 expressed in baculovirus at 200 nM
[12] = biological target: Leucine-rich repeat serine/threonine-protein kinase 2 (Homo sapiens) (UniProt Q5S007); experiment: Inhibition of recombinant human GST-tagged LRRK2 expressed in baculovirus at 200 nM
[13] = biological target: Dual specificity protein kinase CLK4 (Homo sapiens) (UniProt Q9HAZ1); experiment: Inhibition of recombinant human full length GST-tagged CLK4 expressed in baculovirus at 200 nM
Chain of Dual specificity protein kinase CLK4 (Homo sapiens) (Q9HAZ1 whole entry, looked up, canonical isoform): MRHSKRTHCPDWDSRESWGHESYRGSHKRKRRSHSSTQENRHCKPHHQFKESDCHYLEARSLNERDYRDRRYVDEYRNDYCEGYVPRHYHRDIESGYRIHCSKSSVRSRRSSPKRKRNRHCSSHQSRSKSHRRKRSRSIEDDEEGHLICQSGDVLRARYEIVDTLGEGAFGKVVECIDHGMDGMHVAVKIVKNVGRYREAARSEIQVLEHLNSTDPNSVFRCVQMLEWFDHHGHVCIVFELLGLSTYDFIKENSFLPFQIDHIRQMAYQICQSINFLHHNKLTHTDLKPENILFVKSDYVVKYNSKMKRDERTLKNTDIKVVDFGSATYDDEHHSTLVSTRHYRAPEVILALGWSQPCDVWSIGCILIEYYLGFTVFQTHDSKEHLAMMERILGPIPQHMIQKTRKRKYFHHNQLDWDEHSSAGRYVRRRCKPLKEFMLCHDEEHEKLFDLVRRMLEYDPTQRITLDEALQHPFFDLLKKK

[14] = biological target: Casein kinase I isoform gamma-1 (Homo sapiens) (UniProt Q9HCP0); experiment: Inhibition of recombinant human full length GST-tagged CK1gamma1 expressed in baculovirus at 200 nM
[15] = biological target: Interleukin-1 receptor-associated kinase 3 (Homo sapiens) (UniProt Q9Y616); experiment: Inhibition of IRAK3 in human THP1 cell lysate at 200 nM
[16] = biological target: Phosphatidylinositol 5-phosphate 4-kinase type-2 gamma (Homo sapiens) (UniProt Q8TBX8); experiment: Inhibition of PIPK2C in human THP1 cell lysate at 200 nM
Chain of Phosphatidylinositol 5-phosphate 4-kinase type-2 gamma (Homo sapiens) (Q8TBX8 whole entry): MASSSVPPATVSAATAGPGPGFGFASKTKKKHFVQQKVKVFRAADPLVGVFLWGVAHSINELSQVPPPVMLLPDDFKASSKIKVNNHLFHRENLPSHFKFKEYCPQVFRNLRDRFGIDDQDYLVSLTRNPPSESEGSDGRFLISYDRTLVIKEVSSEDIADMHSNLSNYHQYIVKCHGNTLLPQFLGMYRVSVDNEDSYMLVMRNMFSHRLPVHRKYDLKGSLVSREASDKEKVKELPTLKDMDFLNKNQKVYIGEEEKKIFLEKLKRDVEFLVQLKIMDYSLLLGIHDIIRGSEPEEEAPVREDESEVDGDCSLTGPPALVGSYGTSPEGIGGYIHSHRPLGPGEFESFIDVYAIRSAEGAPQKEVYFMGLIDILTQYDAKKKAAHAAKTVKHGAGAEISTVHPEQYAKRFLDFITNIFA

[17] = biological target: Casein kinase I delta/epsilon (Homo sapiens) (UniProt P48730+P49674); experiment: Inhibition of CK1-delta/epsilon in human THP1 cell lysate at 200 nM
[18] = biological target: T2, Vascular endothelial growth factor receptor 2 (Homo sapiens, UniProt P35968); experiment: Inhibition of human recombinant VEGFR2 at 10 uM using CAGAGAIETDKEYYTVKD as substrate after 60 mins by Lance method
T2 sequence (P35968 whole entry): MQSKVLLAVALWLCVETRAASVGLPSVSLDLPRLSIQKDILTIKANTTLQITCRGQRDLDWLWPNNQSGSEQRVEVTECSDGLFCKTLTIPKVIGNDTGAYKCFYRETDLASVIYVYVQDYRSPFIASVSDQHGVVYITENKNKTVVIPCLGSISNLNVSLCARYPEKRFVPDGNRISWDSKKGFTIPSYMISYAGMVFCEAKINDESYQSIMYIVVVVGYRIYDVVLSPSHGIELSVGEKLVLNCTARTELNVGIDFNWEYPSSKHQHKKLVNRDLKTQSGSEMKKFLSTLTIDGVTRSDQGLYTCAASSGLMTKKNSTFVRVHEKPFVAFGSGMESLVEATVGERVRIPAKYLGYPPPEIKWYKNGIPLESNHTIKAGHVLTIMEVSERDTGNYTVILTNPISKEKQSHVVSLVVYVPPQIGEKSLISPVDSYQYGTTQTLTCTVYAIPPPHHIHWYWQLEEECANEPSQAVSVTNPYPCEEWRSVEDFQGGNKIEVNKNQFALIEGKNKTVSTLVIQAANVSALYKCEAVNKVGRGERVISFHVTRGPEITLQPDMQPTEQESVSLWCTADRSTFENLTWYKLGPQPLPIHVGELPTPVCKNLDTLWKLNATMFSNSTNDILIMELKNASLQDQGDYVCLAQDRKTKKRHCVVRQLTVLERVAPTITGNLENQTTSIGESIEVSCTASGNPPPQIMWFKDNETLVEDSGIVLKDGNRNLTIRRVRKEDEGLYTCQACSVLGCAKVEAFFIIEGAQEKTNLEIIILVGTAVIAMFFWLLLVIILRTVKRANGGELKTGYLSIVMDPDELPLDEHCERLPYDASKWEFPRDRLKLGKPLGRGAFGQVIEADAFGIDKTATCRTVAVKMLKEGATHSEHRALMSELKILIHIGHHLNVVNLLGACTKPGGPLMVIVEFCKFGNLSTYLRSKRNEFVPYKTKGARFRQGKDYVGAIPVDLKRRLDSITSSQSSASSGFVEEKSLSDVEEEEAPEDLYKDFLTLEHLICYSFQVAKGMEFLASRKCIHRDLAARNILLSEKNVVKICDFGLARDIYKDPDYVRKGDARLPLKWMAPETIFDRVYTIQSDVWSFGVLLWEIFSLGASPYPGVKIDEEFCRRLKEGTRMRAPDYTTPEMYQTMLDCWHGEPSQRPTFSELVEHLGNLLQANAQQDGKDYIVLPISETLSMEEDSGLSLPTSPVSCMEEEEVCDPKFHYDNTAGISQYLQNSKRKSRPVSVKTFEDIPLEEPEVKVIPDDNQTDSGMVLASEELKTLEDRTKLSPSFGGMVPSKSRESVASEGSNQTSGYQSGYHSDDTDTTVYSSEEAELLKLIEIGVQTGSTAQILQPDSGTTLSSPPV

Cytochrome P450 1A2 = Cytochrome P450 1A2 (Homo sapiens, UniProt P05177); experiment: Time dependent inhibition of CYP1A2 in human liver microsomes at 100 uM; assay type: ADME
Chain of Cytochrome P450 1A2 (P05177 whole entry): as the sequence (P05177 whole entry) above
Method in brief: (§2)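 Time-dependent inhibition assessed in pooled human liver microsomes with probe substrates, test compound at 100 μM.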

Cytochrome P450 2B6 = Cytochrome P450 2B6 (Homo sapiens, UniProt P20813); experiment: Time dependent inhibition of CYP2B6 in human liver microsomes at 100 uM; assay type: ADME; method in brief: as §2
Chain of Cytochrome P450 2B6 (P20813 whole entry): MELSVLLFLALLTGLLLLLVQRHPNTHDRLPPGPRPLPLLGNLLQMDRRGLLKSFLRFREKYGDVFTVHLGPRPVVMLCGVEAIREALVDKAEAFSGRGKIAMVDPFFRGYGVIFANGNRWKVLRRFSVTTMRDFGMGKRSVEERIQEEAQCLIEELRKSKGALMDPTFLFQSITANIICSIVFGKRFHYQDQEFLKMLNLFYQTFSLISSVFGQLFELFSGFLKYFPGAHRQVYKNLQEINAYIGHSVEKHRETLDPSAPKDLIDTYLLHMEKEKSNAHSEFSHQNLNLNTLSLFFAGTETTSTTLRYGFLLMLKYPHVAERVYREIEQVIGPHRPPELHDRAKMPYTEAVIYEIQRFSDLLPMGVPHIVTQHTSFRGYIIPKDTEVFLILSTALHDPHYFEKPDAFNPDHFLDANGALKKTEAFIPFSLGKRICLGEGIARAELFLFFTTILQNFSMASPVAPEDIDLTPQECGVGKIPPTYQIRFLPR

Cytochrome P450 2C8 = Cytochrome P450 2C8 (Homo sapiens, UniProt P10632); experiment: Time dependent inhibition of CYP2C8 in human liver microsomes at 100 uM; assay type: ADME; method in brief: as §2
Cytochrome P450 2C9 = Cytochrome P450 2C9 (Homo sapiens, UniProt P11712); experiment: Time dependent inhibition of CYP2C9 in human liver microsomes at 100 uM; assay type: ADME; method in brief: as §2
Chain of Cytochrome P450 2C9 (P11712 whole entry): as the sequence (P11712 whole entry) above

Rattus norvegicus [19] = experiment: Inhibition of LPS induced TNFalpha secretion in Sprague-Dawley rat assessed as decrease in TNFalpha level in serum at 0.3 mg/kg, po pretreated for 1 hr followed by LPS challenge measured after 1.5 hrs relative to control; assay type: functional
Method in brief: (§3)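 Male Sprague-Dawley rats, 6-8 weeks old, n = 6-9 per group. Test article was given orally at 0.3, 1, 3 or 30 mg/kg as a solution or suspension in 0.5% methylcellulose and 2% Tween 80 in water; controls received vehicle alone. Ultrapure LPS (0.01 mg/kg) was given iv 1 h later. Blood was drawn 1.5 h after challenge, and serum TNF was measured by MSD.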

Rattus norvegicus [20] = experiment: Inhibition of LPS induced TNFalpha secretion in Sprague-Dawley rat assessed as decrease in TNFalpha level in serum at 30 mg/kg, po pretreated for 1 hr followed by LPS challenge measured after 1.5 hrs relative to control; assay type: functional; method in brief: as §3
Plasma [21] = experiment: Free plasma concentration in Sprague-Dawley rat LPS model at 0.3 mg/kg, po after 2.5 hrs; assay type: ADME, organism-based; settings: in vivo
Method in brief: (§4)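 Male Sprague−Dawley rats, 6−8 weeks old, n = 6−9 per group. Dosed orally at 0.3, 1, 3 or 30 mg/kg in 0.5% methylcellulose/2% Tween 80 in water. Ultrapure LPS 0.01 mg/kg iv given 1 h after dosing. Plasma exposure taken 2.5 h after oral dosing and reported as free concentration using fraction unbound in rat plasma.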

Plasma [22] = experiment: Free plasma concentration in Sprague-Dawley rat LPS model at 3 mg/kg, po after 2.5 hrs; assay type: ADME, organism-based; settings: in vivo; method in brief: as §4
[23] = biological target: T2, Vascular endothelial growth factor receptor 2; experiment: Inhibition of human recombinant VEGFR2 using CAGAGAIETDKEYYTVKD as substrate after 60 mins by Lance method

Structure (SMILES): CC[C@@H]1[C@H](F)C(=O)N[C@@H]1COc1nccc2cc(C(N)=O)c(OC)cc12 [ZIMLOVISERTIB]
- Papp A→B [1]: 9.6 ×10⁻⁶ cm/s
- inhibition at 3 µM (CYP1A2): < 5%
- inhibition at 3 µM (CYP2D6): < 5%
- solubility [2]: 57 µg/mL (≈ 158 µM)
- solubility [3]: 65 µg/mL (≈ 180 µM)
- half-life [4]: 4 h
- half-life [5]: 1.7 h
- half-life [6]: 6.2 h
- inhibition at 3 µM (CYP2C9): < 5%
- clearance (Cynomolgus monkey): 10 mL/min/kg
- Vd [7]: 0.77 L/kg
- bioavailability [8]: 41%
- bioavailability [9]: 6.9%
- inhibition [10]: 100%
- inhibition [11]: > 70%
- inhibition [12]: > 70%
- inhibition [13]: > 70%
- inhibition [14]: > 70%
- inhibition [15]: > 50%
- inhibition [16]: > 50%
- inhibition [17]: > 50%
- inhibition [18]: > 50%
- TDI (Cytochrome P450 1A2): Not Active
- TDI (Cytochrome P450 2B6): Not Active
- TDI (Cytochrome P450 2C8): Not Active
- TDI (Cytochrome P450 2C9): Not Active
- inhibition in vivo at 0.3 mg/kg (Rattus norvegicus [19]): 12%
- inhibition in vivo at 30 mg/kg (Rattus norvegicus [20]): 87%
- Cp(f) (Plasma [21]): 2.1 nM
- Cp(f) (Plasma [22]): 19 nM
- IC50 [23]: 5.33 µM
